Active and inactive are the calls of the source. No cut-off for these calls is given here.

Data set [1] addresses T1, Phosphotyrosine protein phosphatase (Mycobacterium tuberculosis, UniProt A0A045ISB3).
T1 sequence (A0A045ISB3 whole entry): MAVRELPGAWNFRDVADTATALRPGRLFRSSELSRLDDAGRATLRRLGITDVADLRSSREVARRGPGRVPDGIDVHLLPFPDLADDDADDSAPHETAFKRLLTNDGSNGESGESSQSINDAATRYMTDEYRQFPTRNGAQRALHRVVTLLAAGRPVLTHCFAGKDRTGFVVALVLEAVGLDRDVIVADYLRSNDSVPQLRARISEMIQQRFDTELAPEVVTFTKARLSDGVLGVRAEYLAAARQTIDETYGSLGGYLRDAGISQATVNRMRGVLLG
Put plainly: Inhibition of Mycobacterium tuberculosis H37Rv His-tagged ptpB expressed in Escherichia coli BL21(DE3) using pNPP as substrate preincubated for 15 mins followed by substrate addition and measured after 15 mins.

Data set [2] has as its target T2, Tyrosine-protein phosphatase non-receptor type 1 (Homo sapiens, UniProt P18031).
T2 sequence (P18031 whole entry): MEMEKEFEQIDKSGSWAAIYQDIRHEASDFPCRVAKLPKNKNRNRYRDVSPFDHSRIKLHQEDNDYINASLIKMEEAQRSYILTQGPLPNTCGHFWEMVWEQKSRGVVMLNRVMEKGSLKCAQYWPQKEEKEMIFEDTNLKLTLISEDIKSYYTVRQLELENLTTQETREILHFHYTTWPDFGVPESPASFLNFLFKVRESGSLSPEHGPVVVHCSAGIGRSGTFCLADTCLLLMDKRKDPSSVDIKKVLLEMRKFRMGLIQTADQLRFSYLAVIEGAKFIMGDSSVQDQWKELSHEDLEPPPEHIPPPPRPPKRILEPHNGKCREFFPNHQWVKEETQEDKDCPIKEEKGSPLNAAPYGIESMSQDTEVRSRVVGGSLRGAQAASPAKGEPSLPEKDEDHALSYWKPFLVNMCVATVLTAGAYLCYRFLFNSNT
Kind of data set: Inhibition of human PTP1B using pNPP as substrate preincubated for 15 mins followed by substrate addition and measured after 15 mins.

Data set [3] relates to J774.A1. Put plainly: Cytotoxicity against mouse J774A.1 cells assessed as reduction in cell viability at 50 to 150 uM after 24 hrs by MTT assay. As to conditions: j774.a1, 24 h. In kind it is cell-based. The method in brief: (§1)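 MTT viability assay in J774A.1 cells seeded at 6 × 10^3/well and adhered overnight. Inhibitor in DMSO or DMSO only added for 24 h. MTT (5 mg/mL in PBS) added for 4 h, formazan dissolved in DMSO with Sorensen's glycine buffer, absorbance read at 570 nm.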

Data set [4] has as its target Dual specificity protein phosphatase 3 (Homo sapiens, UniProt P51452). Kind of data set: Inhibition of human VHR using pNPP as substrate preincubated for 15 mins followed by substrate addition and measured after 15 mins. The method in brief: (§2)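 His-tagged MptpA/MptpB expressed in E. coli BL21(DE3); VHR and hPTP1B purified as GST fusions with the tag cleaved. 0.5 μg protein in Tris/BisTris/acetate buffer (pH 7 MptpB, 6.5 MptpA, 6 hPTP1B, 5 VHR) with compound at 0–250 μM, 15 min at room temperature. pNPP added to 0.35 mM for 15 min, quenched with NaOH, read at 405 nm against a pNP curve. No-enzyme blanks.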

Data set [5] can be described thus: Inhibition of Mycobacterium tuberculosis H37Rv His-tagged ptpA expressed in Escherichia coli BL21(DE3) using pNPP as substrate preincubated for 15 mins followed by substrate addition and measured after 15 mins. The method in brief: as §2
For data set [6], the system named is Cavia porcellus. Kind of data set: Oral bioavailability in Dunkin Hartley guinea pig at 3.5 mg/kg. In kind it is ADME, organism-based. As to conditions: in vivo.
The subject of data set [7] is Cavia porcellus. Kind of data set: Cmax in Dunkin Hartley guinea pig at 1.25 mg/kg, ip after 0.5 hrs post dose. The format is ADME, organism-based. As to conditions: in vivo. More on the design: dose 1.25 mg/kg, route intraperitoneal.
For data set [8], the system named is Cavia porcellus. Put plainly: AUCinfinity in Dunkin Hartley guinea pig at 1.25 mg/kg, ip. In kind it is ADME, organism-based. Set-up: dose 1.25 mg/kg, time infinity, route intraperitoneal. As to conditions: in vivo.
For data set [9], the system named is Cavia porcellus. Put plainly: Half life in Dunkin Hartley guinea pig at 1.25 mg/kg, ip. As to conditions: in vivo. The format is ADME, organism-based.
In data set [10] the test system is Cavia porcellus. Kind of data set: Cmax in Dunkin Hartley guinea pig at 3.5 mg/kg, po after 0.25 hrs post dose. In kind it is ADME, organism-based. More on the design: dose 3.5 mg/kg, route oral. The conditions noted are these: in vivo, BLD = below limit of detection.
Data set [11] concerns Cavia porcellus. Put plainly: Half life in Dunkin Hartley guinea pig at 3.5 mg/kg, po. The format is ADME, organism-based. The conditions noted are these: in vivo, BLD = below limit of detection.
Data set [12] deals with Cavia porcellus. Kind of data set: AUCinfinity in Dunkin Hartley guinea pig at 3.5 mg/kg, po. In kind it is ADME, organism-based. More on the design: dose 3.5 mg/kg, route oral, time infinity. As to conditions: in vivo, BLD = below limit of detection.
The subject of data set [13] is Cavia porcellus. Put plainly: AUCinfinity in Dunkin Hartley guinea pig at 5 mg/kg, po. The conditions noted are these: in vivo, BLD = below limit of detection. The format is ADME, organism-based. More on the design: dose 5 mg/kg, time infinity, route oral.
Data set [14] has as its system Cavia porcellus. Put plainly: Oral bioavailability in Dunkin Hartley guinea pig at 5 mg/kg. The format is ADME, organism-based. The conditions noted are these: in vivo.
In data set [15] the test system is Cavia porcellus. Put plainly: Half life in Dunkin Hartley guinea pig at 2.5 mg/kg, ip. In kind it is ADME, organism-based. As to conditions: in vivo.
In data set [16] the test system is Cavia porcellus. Put plainly: AUCinfinity in Dunkin Hartley guinea pig at 2.5 mg/kg, ip. The format is ADME, organism-based. More on the design: dose 2.5 mg/kg, time infinity, route intraperitoneal. As to conditions: in vivo.
Data set [17] concerns Cavia porcellus. Kind of data set: Half life in Dunkin Hartley guinea pig at 5 mg/kg, po. In kind it is ADME, organism-based. The conditions noted are these: in vivo, BLD = below limit of detection.
The test system of data set [18] is Cavia porcellus. Kind of data set: Cmax in Dunkin Hartley guinea pig at 2.5 mg/kg, ip after 0.5 hrs post dose. As to conditions: in vivo. In kind it is ADME, organism-based. More on the design: dose 2.5 mg/kg, route intraperitoneal.
Data set [19] has as its system Cavia porcellus. Kind of data set: Cmax in Dunkin Hartley guinea pig at 5 mg/kg, po after 0.25 hrs post dose. In kind it is ADME, organism-based. More on the design: dose 5 mg/kg, route oral. The conditions noted are these: in vivo, BLD = below limit of detection.
Data set [20] has as its system J774.A1. Kind of data set: Cytotoxicity against mouse J774A.1 cells assessed as reduction in cell viability at >100 uM after 24 hrs by MTT assay. The format is cell-based. As to conditions: j774.a1, 24 h. The method in brief:
as §1

Data set [21] concerns the target T3, Phosphotyrosine protein phosphatase (Mycobacterium tuberculosis) (UniProt A0A045ISB3).
T3 sequence (whole entry): T1 sequence (A0A045ISB3 whole entry)
Put plainly: Inhibition of Mycobacterium tuberculosis H37Rv ATCC 35837 ptpB infected in human THP1 cells assessed as reduction in intracellular bacterial burden at 10 to 80 uM after 72 hrs post infection relative to DMSO-treated control. In kind it is cell-based. In a few lines:
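PMA-differentiated THP1 cells (1 × 10^6/well, RPMI with 10% FBS and 4 mM L-glutamine) received inhibitor in DMSO, then thawed M. tuberculosis at MOI 1:1. Washed after 3 h; medium and inhibitor renewed at 24 h. At 72 h, lysed in 0.05% SDS; 10-fold dilutions plated in duplicate on 7H10, CFU counted after 3 weeks at 37 °C; triplicate experiments.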

Data set [22] can be described thus: Selectivity ratio of IC50 for human PTP1B to IC50 for Mycobacterium tuberculosis H37Rv His-tagged ptpB.

Chain of Dual specificity protein phosphatase 3 (P51452 whole entry, the tested form may be a part): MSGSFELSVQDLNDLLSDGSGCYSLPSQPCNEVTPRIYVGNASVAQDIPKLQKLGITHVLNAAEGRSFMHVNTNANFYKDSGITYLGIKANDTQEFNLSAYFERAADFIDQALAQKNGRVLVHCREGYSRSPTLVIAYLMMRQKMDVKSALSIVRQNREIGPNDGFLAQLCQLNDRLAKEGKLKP

Take `O=C(O)c1cc(-c2ccccc2)on1`: the IC50 (as a rule, the concentration needed to halve the response being measured) in data set [1] is more than 500 µM.

For `O=C(O)c1noc(-c2ccccc2)c1-c1cccc(-c2cc(Cl)c(O)c([N+](=O)[O-])c2)c1`, the IC50 amounted to 313 µM in data set [2], 13 µM in [4] and 30.2 µM in data set [5]. For the same molecule, in the data set with J774.A1 [3], the Activity entry is “Non-Toxic”.

On to `O=C(O)c1noc(-c2ccccc2)c1-c1cccc(-c2cc(Cl)cc(Cl)c2)c1`, for which the F in the data set with Cavia porcellus [6] is listed as less than 13%. Besides, the maximum concentration (Cmax) (usually the peak of the concentration-time curve) is 746 ng/mL with Cavia porcellus [7] and “Bld” in the data set with Cavia porcellus [10]. In addition, the IC50 turned out to be 48 µM in data set [2], 12.3 µM in data set [4] and 6.5 µM in data set [5]. In addition, the AUC (commonly concentration integrated over time) is 1742 ng·h/mL in the data set with Cavia porcellus [8] and “Bld” with Cavia porcellus [12]. Also, the values for the t1/2 in the data set on Cavia porcellus [9] and in the data set on Cavia porcellus [11] were 1.3 h and “Bld”, respectively.

In [1], `COc1cccc(-c2c(C(=O)O)noc2-c2ccccc2)c1` had an IC50 of 38 µM.

Regarding `O=C(O)c1noc(-c2ccccc2)c1-c1cccc(-c2cc(Cl)c(O)c(Cl)c2)c1`, the results for the AUC entry with Cavia porcellus [13] and with Cavia porcellus [16] were “Bld” and 4968 ng·h/mL, respectively. In addition, the IC50 in data set [2] was found to be 127 µM; in data set [4] it was 10.5 µM; in data set [5], 33.7 µM. Moreover, the Activity entry with J774.A1 [3] is on record as “Non-Toxic”. Also, in the data set on Cavia porcellus [14], the F is reported as less than 4%. Moreover, the t1/2 is 0.7 h with Cavia porcellus [15] and “Bld” with Cavia porcellus [17]. The Cmax in the data set on Cavia porcellus [18] is 3714 ng/mL; with Cavia porcellus [19], “Bld”.

For the molecule `Cc1cc(-c2cccc(-c3c(C(=O)O)noc3-c3ccccc3)c2)cc(C)c1O`, the area under the curve (AUC) entry was “Bld” in the data set with Cavia porcellus [13] and 399 ng·h/mL with Cavia porcellus [16]. Moreover, the IC50 in data set [2] is more than 100 µM; in [4], 23.2 µM; in data set [5], 36 µM. The same molecule registered a F with Cavia porcellus [14] of less than 2.5%. Further, the t1/2 is 1.4 h in the data set with Cavia porcellus [15] and “Bld” in the data set on Cavia porcellus [17]. Further, the Cmax was 197 ng/mL in the data set on Cavia porcellus [18] and “Bld” with Cavia porcellus [19].

In the case of `O=C(O)c1noc(-c2ccccc2)c1-c1cccc(-c2ccc(O)c(Cl)c2)c1`, the IC50 in data set [1] is 0.9 µM; in data set [2], 213 µM; in data set [4] it was 18.7 µM; in data set [5], 23.5 µM. Moreover, the Activity was more than 23% in the data set with J774.A1 [20] and “Non-Toxic” in the data set with J774.A1 [3].

For `O=C(O)c1noc(-c2ccccc2)c1-c1cccc(-c2ccc(O)cc2)c1`, the IC50 in [1] is 2.8 µM; in data set [2] it was more than 100 µM; in data set [4], 54 µM; in data set [5] it was 74 µM. Moreover, in the data set on J774.A1 [3], the Activity result is “Non-Toxic”.

Turning to `O=C(O)c1noc(-c2ccccc2)c1-c1cccc(-c2cccc(O)c2)c1`, the IC50 was more than 100 µM in data set [2], 59 µM in data set [4] and 95 µM in [5].

As to `COC(=O)c1c(O)cccc1OC/C=C/c1cccc(-c2cc(C(=O)O)no2)c1` [ISOXAZOLECARBOXYLIC ACID], the IC50 in data set [1] was 7 µM. In [21], the inhibition result is “Active”.

Take `O=C(O)c1noc(-c2ccccc2)c1-c1ccccc1`: the IC50 is 17 µM in data set [1] and 100 µM in data set [2]. Further, in data set [22], the Ratio IC50 was determined as 5.9.

Regarding `O=C(O)c1noc(-c2ccccc2)c1-c1cccc(-c2ccc(O)c(F)c2)c1`, the 50% inhibitory concentration (IC50) was 1.5 µM in data set [1], more than 100 µM in data set [2], 40.2 µM in data set [4] and 35.3 µM in data set [5]. In addition, in the data set on J774.A1 [3], the Activity result is given as “Non-Toxic”.

Consider `O=C(O)c1noc(-c2ccccc2)c1-c1cccc(O)c1`, for which the IC50 in data set [1] came out at 85 µM.
